Measurements from ChEMBL document CHEMBL6092210, “Synthesis, in vitro and in vivo biological evaluation of novel dual compounds targeting both acetylcholinesterase and serotonergic 5-HT4 receptors with potential interest in the treatment of Alzheimer's disease” (Eur J Med Chem, 2024).
pIC50, pKi: −log10 of the molar value.

Legend:
[1] = Half life in C57BL6 mouse at 0.3 to 3 mg/kg, iv; type: ADME, organism-based; settings: in vivo, dose 0.3-3 mg/kg
Summary of the method: (§1)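 Single iv dose of 0.3, 1 or 3 mg/kg in 0.9 % saline, three animals per dose (C57Bl6 mice, Wistar rats). Terminal cardiac-puncture blood under isoflurane at six time points. Plasma protein-precipitated and assayed by UHPLC–MS/MS (LLOQ 1 ng/mL). Parameters from non-compartmental analysis.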

[2] = Drug metabolism in mouse liver microsome measured at 60 mins by UPLC/QE-orbitrap-MS method; type: ADME; settings: microsomes, 1 h
Summary of the method: (§2)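 Test compound as fumarate salt incubated with human, dog, mouse or rat liver microsomes over 0–60 min. Parent remaining measured by UPLC/QE-orbitrap-MS as relative LC/MS peak area (% of 0 min), n = 1.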

[3] = Drug metabolism in rat liver microsome measured at 20 mins by UPLC/QE-orbitrap-MS method; type: ADME; settings: microsomes; summary of the method: as §2
[4] = Drug metabolism in rat liver microsome measured at 10 mins by UPLC/QE-orbitrap-MS method; type: ADME; settings: microsomes; summary of the method: as §2
[5] = Drug metabolism in human liver microsome measured at 20 mins by UPLC/QE-orbitrap-MS method; type: ADME; settings: microsomes; summary of the method: as §2
[6] = Toxicity in C57BL/6 mouse assessed as reversal of scopolamine-induced spontaneous alternation deficit at 3 mg/kg, sc incubated for 30 mins; type: organism-based; settings: in vivo, 0.5 h
Cytochrome P450 2A6 = target: T1, Cytochrome P450 2A6 (Homo sapiens, UniProt P11509); assay: Inhibition of CYP2A6 in human liver microsomes using coumarin as substrate; type: ADME, Microsome
T1 sequence (P11509 whole entry): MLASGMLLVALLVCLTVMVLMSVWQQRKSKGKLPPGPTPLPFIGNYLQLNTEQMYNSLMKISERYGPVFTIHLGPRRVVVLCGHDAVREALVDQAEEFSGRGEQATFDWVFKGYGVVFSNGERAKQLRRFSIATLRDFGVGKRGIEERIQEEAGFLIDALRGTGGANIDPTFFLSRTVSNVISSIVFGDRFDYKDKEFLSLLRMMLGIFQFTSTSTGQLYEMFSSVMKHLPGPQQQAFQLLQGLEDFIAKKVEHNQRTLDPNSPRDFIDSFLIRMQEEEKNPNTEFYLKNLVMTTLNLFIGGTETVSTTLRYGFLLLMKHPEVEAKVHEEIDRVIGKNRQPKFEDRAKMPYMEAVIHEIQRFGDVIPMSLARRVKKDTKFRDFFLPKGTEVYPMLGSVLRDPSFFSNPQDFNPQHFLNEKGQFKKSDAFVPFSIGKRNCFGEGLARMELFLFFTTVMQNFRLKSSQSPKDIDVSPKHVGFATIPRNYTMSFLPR
Summary of the method: (§3)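 Human liver microsomes with a cocktail of CYP-specific probe substrates; metabolite formation monitored for each probe reaction. Test compound (fumarate) at 0.01, 0.1, 1, 10 and 100 μM. Control inhibitors run at a single concentration for each probe reaction. IC50 estimated.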

[7] = Half life in Wistar rat at 0.3 to 3 mg/kg, iv; type: ADME, organism-based; settings: in vivo, dose 0.3-3 mg/kg; summary of the method: as §1
[8] = Clearance in C57BL6 mouse at 0.3 to 3 mg/kg, iv; type: ADME, organism-based; settings: in vivo, dose 0.3-3 mg/kg; summary of the method: as §1
Cytochrome P450 2C9 = Cytochrome P450 2C9 (Homo sapiens, UniProt P11712); assay: Inhibition of CYP2C9 in human liver microsomes using diclofenac as substrate; type: ADME, Microsome; summary of the method: as §3
Cytochrome P450 2C9, sequence (P11712 whole entry): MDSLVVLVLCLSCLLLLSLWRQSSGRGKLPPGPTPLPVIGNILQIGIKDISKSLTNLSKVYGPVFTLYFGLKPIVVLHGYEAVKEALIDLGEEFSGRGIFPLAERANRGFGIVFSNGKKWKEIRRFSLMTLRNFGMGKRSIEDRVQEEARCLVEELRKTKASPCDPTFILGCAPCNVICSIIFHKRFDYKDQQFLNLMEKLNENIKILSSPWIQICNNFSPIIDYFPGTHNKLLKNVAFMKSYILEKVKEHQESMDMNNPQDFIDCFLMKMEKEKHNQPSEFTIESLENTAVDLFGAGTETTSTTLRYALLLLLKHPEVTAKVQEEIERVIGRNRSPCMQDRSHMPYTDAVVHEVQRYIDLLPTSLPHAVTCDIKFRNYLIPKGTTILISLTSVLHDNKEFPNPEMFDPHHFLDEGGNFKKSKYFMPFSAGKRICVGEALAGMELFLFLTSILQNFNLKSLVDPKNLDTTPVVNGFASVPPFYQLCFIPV

[9] = Drug metabolism in human liver microsome measured at 60 mins by UPLC/QE-orbitrap-MS method; type: ADME; settings: microsomes, 1 h; summary of the method: as §2
[10] = Drug metabolism in human liver microsome measured at 40 mins by UPLC/QE-orbitrap-MS method; type: ADME; settings: microsomes; summary of the method: as §2
[11] = Drug metabolism in dog liver microsome measured at 20 mins by UPLC/QE-orbitrap-MS method; type: ADME, Canis lupus familiaris; settings: microsomes; summary of the method: as §2
[12] = Drug metabolism in dog liver microsome measured at 10 mins by UPLC/QE-orbitrap-MS method; type: ADME, Canis lupus familiaris; settings: microsomes; summary of the method: as §2
[13] = Toxicity in C57BL/6 mouse assessed as spontaneous locomotor activity at 10 mg/kg, ip incubated for 30 mins; type: organism-based; settings: in vivo, 0.5 h
[14] = Volume of distribution in C57BL6 mouse at 0.3 to 3 mg/kg, iv; type: ADME, organism-based; settings: in vivo, dose 0.3-3 mg/kg
Summary of the method: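 Pharmacokinetics in C57Bl6 mice given the compound iv at 0.3, 1 or 3 mg/kg in 0.9 % saline (10 mL/kg), three animals per dose. Terminal cardiac blood taken under isoflurane at six time points. Plasma analyzed by UHPLC–MS/MS (LLOQ 1 ng/mL). Parameters derived by non-compartmental analysis.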

[15] = Drug metabolism in rat liver microsome measured at 40 mins by UPLC/QE-orbitrap-MS method; type: ADME; settings: microsomes; summary of the method: as §2
Cytochrome P450 3A4 [16] = target: T2, Cytochrome P450 3A4 (Homo sapiens, UniProt P08684); assay: Inhibition of CYP3A4 in human liver microsomes using Omeprazole as substrate; type: ADME, Microsome; summary of the method: as §3
T2 sequence (P08684 whole entry): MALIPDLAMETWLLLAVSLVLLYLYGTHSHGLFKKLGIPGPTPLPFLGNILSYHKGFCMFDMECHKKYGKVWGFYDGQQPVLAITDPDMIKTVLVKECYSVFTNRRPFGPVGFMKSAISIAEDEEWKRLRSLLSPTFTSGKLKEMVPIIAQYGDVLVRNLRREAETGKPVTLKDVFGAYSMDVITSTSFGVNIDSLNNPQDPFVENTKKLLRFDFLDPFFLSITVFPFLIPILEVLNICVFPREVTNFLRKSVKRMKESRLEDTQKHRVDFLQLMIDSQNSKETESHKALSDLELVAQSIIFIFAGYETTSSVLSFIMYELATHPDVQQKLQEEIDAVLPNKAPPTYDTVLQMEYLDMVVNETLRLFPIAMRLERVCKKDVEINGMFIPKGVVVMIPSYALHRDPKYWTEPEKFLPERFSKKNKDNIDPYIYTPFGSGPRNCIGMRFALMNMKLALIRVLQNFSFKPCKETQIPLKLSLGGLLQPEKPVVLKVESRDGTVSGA

[17] = Drug metabolism in mouse liver microsome measured at 40 mins by UPLC/QE-orbitrap-MS method; type: ADME; settings: microsomes; summary of the method: as §2
[18] = Toxicity in C57BL/6 mouse assessed as memory impairment at 0.3 mg/kg, ip incubated for 30 mins by novel object recognition test; type: organism-based; settings: in vivo, 0.5 h
[19] = Clearance in C57BL6 mouse at 3 mg/kg, iv; type: ADME, organism-based; settings: in vivo; summary of the method: as §1
Cytochrome P450 2C19 = Cytochrome P450 2C19 (Homo sapiens, UniProt P33261); assay: Inhibition of CYP2C19 in human liver microsomes using omeprazole as substrate; type: ADME, Microsome; summary of the method: as §3
Cytochrome P450 2C19, sequence (P33261 whole entry): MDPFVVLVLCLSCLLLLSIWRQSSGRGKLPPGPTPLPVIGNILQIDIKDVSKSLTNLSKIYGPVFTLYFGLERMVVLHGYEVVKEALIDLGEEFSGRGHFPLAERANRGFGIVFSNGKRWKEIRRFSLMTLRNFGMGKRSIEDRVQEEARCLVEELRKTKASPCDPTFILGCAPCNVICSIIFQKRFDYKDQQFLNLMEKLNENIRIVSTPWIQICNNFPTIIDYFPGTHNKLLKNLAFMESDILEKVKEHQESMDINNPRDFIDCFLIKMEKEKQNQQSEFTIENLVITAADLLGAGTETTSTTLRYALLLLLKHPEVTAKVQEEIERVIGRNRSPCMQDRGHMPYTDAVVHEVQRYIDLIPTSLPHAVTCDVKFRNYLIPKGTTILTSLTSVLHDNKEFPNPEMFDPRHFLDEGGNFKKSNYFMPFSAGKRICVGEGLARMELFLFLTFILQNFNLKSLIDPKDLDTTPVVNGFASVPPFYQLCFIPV

Cytochrome P450 3A4 [20] = target: T2, Cytochrome P450 3A4; assay: Inhibition of CYP3A4 in human liver microsomes using Midazolam as substrate; type: ADME, Microsome; summary of the method: as §3
[21] = Drug metabolism in mouse liver microsome measured at 10 mins by UPLC/QE-orbitrap-MS method; type: ADME; settings: microsomes; summary of the method: as §2
Cytochrome P450 3A4 [22] = target: T2, Cytochrome P450 3A4; assay: Inhibition of CYP3A4 in human liver microsomes using Testosterone as substrate; type: ADME, Microsome; summary of the method: as §3
[23] = target: 5-hydroxytryptamine receptor 4 (Homo sapiens, UniProt Q13639); assay: Binding affinity to human recombinant 5HT4 receptor assessed as inhibition constant incubated for 60 mins
5-hydroxytryptamine receptor 4, sequence (Q13639 whole entry): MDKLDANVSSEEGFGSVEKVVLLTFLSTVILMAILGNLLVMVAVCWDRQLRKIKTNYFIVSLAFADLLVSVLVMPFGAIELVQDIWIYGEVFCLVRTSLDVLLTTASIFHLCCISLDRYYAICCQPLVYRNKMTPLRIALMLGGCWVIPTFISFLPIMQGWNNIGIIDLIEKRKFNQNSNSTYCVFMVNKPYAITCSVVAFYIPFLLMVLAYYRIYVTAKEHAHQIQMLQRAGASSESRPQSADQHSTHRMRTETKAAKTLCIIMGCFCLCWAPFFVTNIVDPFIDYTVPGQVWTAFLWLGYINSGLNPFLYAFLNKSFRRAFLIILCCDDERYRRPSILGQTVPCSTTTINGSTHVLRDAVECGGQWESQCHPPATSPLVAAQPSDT

[24] = Drug metabolism in mouse liver microsome measured at 20 mins by UPLC/QE-orbitrap-MS method; type: ADME; settings: microsomes; summary of the method: as §2
Cytochrome P450 1A2 = target: T3, Cytochrome P450 1A2 (Homo sapiens, UniProt P05177); assay: Inhibition of CYP1A2 in human liver microsomes using phenacetin as substrate; type: ADME, Microsome; summary of the method: as §3
T3 sequence (P05177 whole entry): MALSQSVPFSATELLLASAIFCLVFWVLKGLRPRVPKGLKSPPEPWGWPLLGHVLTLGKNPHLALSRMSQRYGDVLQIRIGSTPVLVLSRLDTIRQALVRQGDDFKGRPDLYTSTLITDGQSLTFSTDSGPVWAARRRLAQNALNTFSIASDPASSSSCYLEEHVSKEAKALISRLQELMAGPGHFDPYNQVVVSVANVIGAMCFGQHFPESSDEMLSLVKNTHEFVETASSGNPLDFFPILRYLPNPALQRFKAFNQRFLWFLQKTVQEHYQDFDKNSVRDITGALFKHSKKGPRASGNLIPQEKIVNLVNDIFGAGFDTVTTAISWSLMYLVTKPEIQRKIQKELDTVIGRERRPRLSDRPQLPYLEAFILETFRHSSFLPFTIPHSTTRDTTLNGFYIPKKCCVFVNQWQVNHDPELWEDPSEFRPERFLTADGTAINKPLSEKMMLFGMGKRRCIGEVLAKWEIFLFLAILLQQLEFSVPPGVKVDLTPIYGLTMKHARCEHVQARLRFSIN

[25] = Drug metabolism in dog liver microsome measured at 60 mins by UPLC/QE-orbitrap-MS method; type: ADME, Canis lupus familiaris; settings: microsomes, 1 h; summary of the method: as §2

COc1cc(N)c(F)cc1C(=O)CCC1CCN(CC2CCCCC2)CC1.O=C(O)/C=C/C(=O)O
half-life [1]: 47.8 min
Drug metabolism [2]: 17%
Drug metabolism [3]: 10%
Drug metabolism [4]: 26%
Drug metabolism [5]: 78%
Activity [6]: Non-toxic
pIC50 (Cytochrome P450 2A6): < 4.00
half-life [7]: 46.1 min
clearance [8]: 35.5 mL/min/kg
pIC50 (Cytochrome P450 2C9): < 4.00
Drug metabolism [9]: 59%
Drug metabolism [10]: 63%
Drug metabolism [11]: 60%
Drug metabolism [12]: 77%
Activity [13]: Non-toxic
Vd [14]: 3.6 L/kg
Drug metabolism [15]: 6%
pIC50 (Cytochrome P450 3A4 [16]): 5.27
Drug metabolism [17]: 25%
Activity [18]: Non-toxic
clearance [19]: 191 mL/min/kg
pIC50 (Cytochrome P450 2C19): 5.14
pIC50 (Cytochrome P450 3A4 [20]): 4.64
Drug metabolism [21]: 63%
pIC50 (Cytochrome P450 3A4 [22]): 5.10
pKi [23]: 7.79
Drug metabolism [24]: 44%
pIC50 (Cytochrome P450 1A2): 4.08
Drug metabolism [25]: 29%
